Screens (PubChem BioAssay)
Rows were chosen to be rich in hits. Some 4.8% of all compounds tested hit in one or more screens of this group.
WT yeast gro inh – growth inhibition of WT strain, primary screen, mitochondrial fusion inhibitor project, WT and mutant strains, chemical genetic; mitochondrial fusion phenotypic screen; inhibition, % at 10 µM; 2.1% of 190,000 active; in the data active = inhibition above about 58%; tested in S. cerevisiae
Mot1-301 SUMO – yeast Mot1-301 growth rescue at high temperature, primary screen, SUMOylation pathway inhibitor project, S. cerevisiae, ATP luminescence, 38.5C. S. cerevisiae Mot1-301 growth rescue; percent above DMSO median, 100 means doubled. growth rescue, % at 18.8 µM. 1% of 320,000 active;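 active = every valid replicate shows activation above 250% relative to neutral control wells; inactive = the rest, any valid replicate at or below 250%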;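 note: OY570 slx delta 5 strain wells were the positive control but not used for scaling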
Beta cell apopt – inhibitors of cytokine-induced beta cell apoptosis, primary screen, luminescence; INS-1E cytokine-induced death, ATP luminescence, 48 h; percent of positive-control rescue, neutral wells zero; protection from apoptosis, % (test concentration not listed); 0.8% of 300,000 active;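 active = Every replicate reaches about 75%, or at least half do and their mean reaches it too, limit read from the data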;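 note: 0% = cytokine-treated negative control wells and 100% = positive control rescue; higher means more ATP so stronger rescue from cytokine killing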
Efflux pump mplx – inhibitors of Candida efflux pumps in yeast, primary screen, S. cerevisiae, Nile Red, multiplex. S. cerevisiae Candida pump triplex. inhibition, % at 10 µM. 0.44% of 330,000 active. AID 485275, 2010;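 active = plate passing quality check with inhibition over a set limit, or well fluorescence over plate mean plus 4 SD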;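 note: Nile Red retained in pooled yeast measured as flow cytometry median fluorescence; 0% = buffer negative control and 100% = Enniatin B positive control; higher means more Nile Red kept so more efflux inhibition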
T cruzi inh – inhibitors of intracellular T. cruzi growth, primary screen, luminescence, NIH3T3 host cells; T. cruzi beta-gal in NIH3T3, 90 h; inhibition, % (no concentration beside the values); 1.4% of 300,000 active;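 active = mean inhibition across valid replicates above about 55%, limit read from the data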;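 note: signal also drops with host cell toxicity which is not excluded here; 0% = plate median of DMSO wells and 100% = zero luminescence signal; higher percent means less beta-gal luminescence so fewer parasites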
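Read-out: Parasite load inhibition, % | Test system: Mouse NIH/3T3 fibroblasts infected with β-gal-expressing T. cruzi Tulahuen C4 | Amount: 5,000 cells/well | Medium: DMEM, 2% fetal bovine serum | Signal: GalScreen β-gal luminescence, detergent lysis, 60 min | Timing: 3 h attach, ≥90 h co-culture | Also added: Tulahuen C4 trypomastigotes, 5000/well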
CSC inhib – cancer stem cell viability inhibitors, primary screen, luminescence; cancer stem cell-like cells viability; 1.1% of 300,000 active; inhibition, % at 7.5 µM; in the data active = inhibition above about 75%; tested in HMLE shEcad cells
The depositor's hits bear a star.

Results for O=C(Nc1ccccc1Oc1ccccc1)c1cc([N+](=O)[O-])ccc1Cl ?
WT yeast gro inh: 76*; Mot1-301 SUMO: 248; Beta cell apopt: -10; Efflux pump mplx: -1; T cruzi inh: -3; CSC inhib: 1

What do the screens show for `COc1ccccc1C(CCNCc1ccc(N(C)C)cc1)c1ccc(OC(C)C)cc1` (stereo not given)?
Mot1-301 SUMO: -15; Beta cell apopt: 114*; Efflux pump mplx: 0; T cruzi inh: 41; CSC inhib: 103*

What do the screens show for `N#Cc1c(NC(=O)c2ccccc2)sc2c1CCCCC2`?
WT yeast gro inh: 23; Mot1-301 SUMO: 19; Beta cell apopt: 13; Efflux pump mplx: 0; T cruzi inh: 12; CSC inhib: 21

Results for C/C(N)=C(/C#N)C(=O)CSc1nc(C2CCCCC2)n(-c2ccccc2)n1 ?
WT yeast gro inh: 0; Mot1-301 SUMO: 2; Beta cell apopt: -5; Efflux pump mplx: 0; T cruzi inh: 26; CSC inhib: -9

What do the screens show for `O=[N+]([O-])c1ccc(NC(=S)NCCc2ccc(F)cc2)cc1`?
WT yeast gro inh: 85*; Mot1-301 SUMO: -6; Beta cell apopt: 76*; Efflux pump mplx: 0; T cruzi inh: 34; CSC inhib: 2

What do the screens show for `COCC(=O)NNC(=S)Nc1cccc(C)c1C`?
WT yeast gro inh: 5; Mot1-301 SUMO: -11; Beta cell apopt: -3; Efflux pump mplx: 0; T cruzi inh: -2; CSC inhib: -7

Results for CCCCCCCCCCOC(=O)Cn1c(COc2ccccc2)[n+](C)c2ccccc21 ?
Mot1-301 SUMO: 150; Beta cell apopt: 129*; Efflux pump mplx: 0; T cruzi inh: 73*; CSC inhib: 103*

How did O=C(COc1ccc(/C=N/NC(=O)c2ccncc2)cc1)Nc1ccc([N+](=O)[O-])cc1 do in these assays?
Mot1-301 SUMO: -26; Beta cell apopt: -1; Efflux pump mplx: 0; T cruzi inh: -8; CSC inhib: -19

What do the screens show for `Cc1ccc(-c2nc(CC(=O)Nc3cccc(S(=O)(=O)NC4=NCCC4)c3)cs2)cc1`?
Mot1-301 SUMO: -6; Beta cell apopt: -5; Efflux pump mplx: 0; CSC inhib: 5

What do the screens show for `CCc1cc[n+](C2=C([O-])c3ccccc3C(=O)/C2=N\S(=O)(=O)c2cccs2)cc1`?
WT yeast gro inh: 19; Mot1-301 SUMO: -17; Beta cell apopt: 106*; Efflux pump mplx: 0; T cruzi inh: 0; CSC inhib: 3

What do the screens show for `COc1ccccc1-c1cc(C(=O)N2CCN(S(=O)(=O)c3ccc(C)cc3)CC2)[nH]n1`?
Efflux pump mplx: 0; T cruzi inh: 14

How did CCOCCCNC(=S)N1CCCN(c2nc3c(C)c(C)ccc3cc2C#N)CC1 do in these assays?
WT yeast gro inh: 74*; T cruzi inh: 15

How did COc1nc(N2CCCCCC2)nc(N2CCCCCC2)n1 do in these assays?
WT yeast gro inh: 64*; Mot1-301 SUMO: -5; Beta cell apopt: 5; Efflux pump mplx: 0; T cruzi inh: 7; CSC inhib: inconclusive

What do the screens show for `CCn1c2ccccc2c2cc(CNCCCN3CCOCC3)ccc21`?
Mot1-301 SUMO: -5; Beta cell apopt: 3; Efflux pump mplx: 0; T cruzi inh: 61*; CSC inhib: 0

How did O=C(CNC(=O)C1CCCCC1)NC1CCCCC1 do in these assays?
Mot1-301 SUMO: 11; Beta cell apopt: -3; Efflux pump mplx: 0; T cruzi inh: 3; CSC inhib: -16

Results for COc1ccc(-c2ccc3c(c2)S(=O)(=O)c2cccc(C(=O)NCCOc4ccccc4Cl)c2C3=O)cc1OC ?
Mot1-301 SUMO: -6; Beta cell apopt: 91*; Efflux pump mplx: 0

What do the screens show for `Cc1cc(F)ccc1S(=O)(=O)Nc1ccccc1C(=O)Nc1ccccc1-c1nc2ccccc2[nH]1`?
WT yeast gro inh: -16; Mot1-301 SUMO: -2; Beta cell apopt: 116*; Efflux pump mplx: 0; T cruzi inh: 49; CSC inhib: 79*

What do the screens show for `Cc1cc(C(=O)CSc2nnc(-c3ccc(Cl)cc3)n2CC2CCCO2)c(C)n1C` (stereo not given)?
WT yeast gro inh: 68*; Mot1-301 SUMO: -21; Beta cell apopt: 0; Efflux pump mplx: 0; T cruzi inh: 4; CSC inhib: -19

Results for CC(=O)Nc1ccc(C(=O)N/N=C/c2ccccc2OC(=O)c2ccc(Cl)cc2)cc1 ?
WT yeast gro inh: 1; Mot1-301 SUMO: -21; Beta cell apopt: 23; Efflux pump mplx: 0; T cruzi inh: -6; CSC inhib: 3

What do the screens show for `COCCOC1CCN(C(=O)c2cc(COc3ccc(-n4cncn4)cc3)on2)CC1`?
Mot1-301 SUMO: -4; Beta cell apopt: -4; Efflux pump mplx: 0; T cruzi inh: -4; CSC inhib: 7

How did O=C(NC1CCCC1)C(c1ccccc1)N(Cc1ccccc1)C(=O)c1csnn1 (stereo not given) do in these assays?
Mot1-301 SUMO: 14; Beta cell apopt: -3; Efflux pump mplx: 0; T cruzi inh: 10; CSC inhib: -17

Results for CNC(=O)CCC(=O)Nc1ccc(C)cc1 ?
WT yeast gro inh: 5; Mot1-301 SUMO: 9; Beta cell apopt: 0; Efflux pump mplx: 0; T cruzi inh: -21; CSC inhib: -1

What do the screens show for `COc1ccc(Cn2nnnc2C(c2ccccn2)N2CCN(c3cc(Cl)ccc3C)CC2)cc1` (stereo not given)?
WT yeast gro inh: 16; Mot1-301 SUMO: -3; Beta cell apopt: 14; Efflux pump mplx: 0; T cruzi inh: 65*; CSC inhib: 31

How did Cc1nc2scc(-c3ccccc3)c2c(=O)n1N=C1C=CC(=O)C=C1 do in these assays?
WT yeast gro inh: 9; T cruzi inh: 67*

Results for Cc1ccc(Nc2nc(N/N=C\c3ccc4c(c3)OCO4)nc(N3CCOCC3)n2)cc1 ?
WT yeast gro inh: 36; Mot1-301 SUMO: -14; Beta cell apopt: 2; Efflux pump mplx: 0; T cruzi inh: 58*; CSC inhib: 54

Results for Oc1c(CN2CCN(c3ccccc3)CC2)cc(Br)c2cccnc12 ?
Mot1-301 SUMO: 34; Beta cell apopt: 98*; Efflux pump mplx: 0; T cruzi inh: 52; CSC inhib: 114*

How did c1ccc(Nc2cccc3c(Nc4ccccc4)cccc23)cc1 do in these assays?
Mot1-301 SUMO: 87; Beta cell apopt: 27; Efflux pump mplx: 0; T cruzi inh: 56*; CSC inhib: 39

How did CN1/C(=C/C(=O)C2CC2)C(C)(C)c2ccccc21 do in these assays?
WT yeast gro inh: 7; Mot1-301 SUMO: -4; Beta cell apopt: 21; Efflux pump mplx: 0; CSC inhib: -3
